Compound activity (PubChem)
KCNK9 block – human KCNK9 channel inhibition; Q9NPC2; HEK293 KCNK9, FluxOR thallium flux fluorescence; stronger effect = lower value; B-score at 10 µM; actives 1.2% (n = 310,000);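 active = ratio B-score over 3 SD below the library mean, with starting fluorescence within 5 SD of its mean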;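 note: negative B-score means less thallium flux so channel inhibition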
hERG protect – shields human hERG channel from block by proarrhythmic agents | Q12809 | CHO-hERG, FluxOR thallium flux, dofetilide IC70 present | activation (rescue from dofetilide block), less the hit threshold, % at 10 µM | actives 0.51% (n = 310,000);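 active = activation above the mean of controls blocked by dofetilide plus 5 SD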;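 note: thallium influx through hERG after potassium depolarization seen as dye fluorescence rise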
KCNQ1 block – human KCNQ1 channel inhibition | CHO-K1 KCNQ1, FluxOR thallium flux fluorescence; stronger effect = higher value | P51787 | AID 2642 | actives 1.3% (n = 310,000) | B-score at 10 µM;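 active = compounds whose thallium flux B-score, printed positive for inhibition, exceeds three library SD while starting fluorescence stays within three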;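 note: channel opened by potassium depolarization with thallium stimulus after 20 min compound exposure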
Target sequence (P51787 whole entry, looked up): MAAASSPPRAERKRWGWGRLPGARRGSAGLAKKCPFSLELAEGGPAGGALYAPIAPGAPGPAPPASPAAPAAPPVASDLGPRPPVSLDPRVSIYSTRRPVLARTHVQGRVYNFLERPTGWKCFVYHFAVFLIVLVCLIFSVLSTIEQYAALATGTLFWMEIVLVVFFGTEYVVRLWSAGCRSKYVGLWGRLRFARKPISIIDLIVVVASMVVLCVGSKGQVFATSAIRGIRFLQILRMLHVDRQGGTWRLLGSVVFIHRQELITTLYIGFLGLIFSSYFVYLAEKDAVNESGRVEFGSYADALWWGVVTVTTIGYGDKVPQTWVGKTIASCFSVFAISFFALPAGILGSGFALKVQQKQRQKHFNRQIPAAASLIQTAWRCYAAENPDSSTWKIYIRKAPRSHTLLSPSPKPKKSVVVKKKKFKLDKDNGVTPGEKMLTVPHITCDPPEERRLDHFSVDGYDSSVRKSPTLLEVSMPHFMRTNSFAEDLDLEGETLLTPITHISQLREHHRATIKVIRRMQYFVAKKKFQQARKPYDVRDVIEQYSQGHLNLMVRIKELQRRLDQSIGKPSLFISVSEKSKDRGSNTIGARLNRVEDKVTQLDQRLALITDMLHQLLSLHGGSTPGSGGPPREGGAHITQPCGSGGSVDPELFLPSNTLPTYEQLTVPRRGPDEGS
KCNQ1 act – potentiators or activators of human KCNQ1 potassium channel; B-score at 10 µM; CHO-K1 KCNQ1, thallium flux FluxOR fluorescence; stronger effect = higher value; actives 0.35% (n = 310,000); AID 2648; P51787;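 active = fluorescence ratio B-score, a plate-corrected score, at least three library SD, with initial intensity B-score within 5 SD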
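assay system = KCNQ1-transfected CHO-K1 cells | medium = assay buffer with matched DMSO | probe or stimulus = depolarizing K+/Tl+ stimulus, K2SO4 and Tl2SO4 each 12.5 mM in 5x stock | dosing = single dose | incubation = dye 90 min, compound 20 min, room temperature | detection = kinetic FluxOR fluorescence, 10 s baseline plus 110 s post-stimulus | evaluation = ratio B score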
Kir21 block – inhibitors of mouse Kir2.1 inward-rectifier potassium channel; HEK293-Kir2.1, FluxOR thallium flux fluorescence; stronger effect = lower value; B-score at 10 µM; actives 0.85% (n = 310,000); P35561; AID 1672;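 active = fluorescence ratio B-score at or below minus 3 SD of library scores, with starting-brightness B-score within 2 SD, cut at about -4.2 in these data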;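 note: channel flux triggered by added potassium and thallium sulfate stimulus; B-score of peak minus minimum fluorescence over baseline after thallium stimulus; more negative B-score means stronger Kir2.1 block with less thallium influx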
KCNK3 inh – human KCNK3 channel inhibition, primary screen; O14649; B-score at 10 µM; actives 0.84% (n = 340,000); CHO-KCNK3 thallium flux, FluxOR fluorescence; stronger effect = lower value;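 active = B-score under library mean minus 4 SD, starting fluorescence ratio at most library mean plus 5 SD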;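 note: more negative B-score means stronger inhibition of thallium flux through KCNK3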
KCNK3 inh conf – confirmation of human KCNK3 two-pore domain potassium channel inhibitors; shares compounds with KCNK3 inh; CHO-KCNK3 thallium flux, FluxOR fluorescence; 0% buffer, 100% carvedilol maximal block; ratio percent of control, % at 10 µM; actives 99% (n = 2,400); AID 651638;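 active = ratio percent of control, averaged over triplicates, above buffer control mean plus 5 SD, cut at about 64% in these data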;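 note: ratio is the fluorescence rise from min to max over baseline after thallium stimulus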
KCNK3 noninduced – activity in cells without induced KCNK3 expression. non-induced KCNK3 parental cells, FluxOR thallium flux; stronger effect = lower value. AID 651747. thallium flux ratio (lower = more inhibition) at 10 µM. actives 40% (n = 2,400). shares compounds with KCNK3 inh;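 active = thallium flux ratio, averaged over three wells, more than 5 SD below the buffer control mean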;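 note: host cells are CHO cells without KCNK3 induction; ratio is peak minus trough fluorescence over baseline then normalized to buffer controls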
* hit, by the source's call; i = inactive; . = no result shown. Compounds with a hit are over-represented: about 3.8% of the library has one in this group of screens.

SMILES	KCNK9 block	hERG protect	KCNQ1 block	KCNQ1 act	Kir21 block	KCNK3 inh	KCNK3 inh conf	KCNK3 noninduced
CN(CC(=O)Nc1cccc(F)c1)CC(=O)Nc1ccccc1Oc1ccccc1	i	-13	i	i	0.47	-9*	105*	i
CC(C)(C)n1nnnc1C(c1cccc(C#N)c1)N1CCCCCC1 (configuration not stated)	i	-10	i	i	-2.1	i	.	.
CCc1ccc(S(=O)(=O)Nc2ccncc2)cc1	i	-6	i	i	-0.96	i	.	.
c1ccc2oc(-c3[nH]ncc3CN3CCSCC3)cc2c1	i	-17	i	i	-0.8	i	.	.
CCOC(=O)c1c(NC(=O)CSc2nnc(C)c(=O)[nH]2)sc2c1CCCC2	i	-8	i	i	0.14	i	.	.
COc1ccc(OC)c(-c2csc(NC(=O)Cc3ccccc3F)n2)c1	-6.7*	-7	i	i	-1.5	i	98*	i
CCOC(=O)CNC(=S)N(Cc1cccs1)C1CCCC1	i	-8	i	i	-3	i	.	.
CSc1nnc(C(C)(C)C)c(=O)n1/N=C/c1ccccc1	i	-9	i	i	1.7	i	.	.
O=C(Nc1cccc(NC(=O)c2cccnc2)c1)c1ccccc1	i	0	i	i	0.58	-9.1*	96*	i
COC(=O)CCC(=O)NN1C(=O)c2ccccc2C1=O	i	-12	i	i	1.2	i	.	.
CC(=O)N1N=C2/C(=C/c3ccccc3)CCCC2C1c1ccccc1 (configuration not stated)	i	-12	i	i	-1.7	-9.6*	103*	i
Cc1ccc(C(=O)OCC(=O)NCc2ccco2)cc1C	.	.	.	.	.	i	.	.
COc1cc(OC)c(C(=O)Nc2cccnc2)cc1OC	i	-2	i	i	-0.09	i	.	.
CCc1cc(=O)n2c([nH]c3ccccc32)c1C#N	i	-11	i	i	1.1	i	.	.
CCOc1nc(C)ccc1-c1noc(-c2ccncc2)n1	i	-8	i	i	2.5	i	.	.
Cc1ccc(NC(=O)CSc2nc(=O)n(CCN(C)C)c3c2CCCC3)cc1Cl	i	-11	i	i	-2.1	-10*	68*	i
C=C(c1cn(C(C)=O)c2ccccc12)c1cn(C(C)=O)c2ccccc12	.	.	.	.	.	-12*	62*	0.15*
O=C(/C=C\c1ccc2c(c1)OCO2)Nc1c2c(nn1-c1ccc(Cl)cc1)CSC2	-7*	-10	i	i	-0.67	-8.9*	65*	i
CCOc1nc(SCCOc2ccccc2)nc(N(C)C)n1	i	-4	i	i	1.5	-9.6*	98*	i
CC(/C=N/n1c(-c2ccccc2)n[nH]c1=S)=C\c1ccco1	i	-11	i	i	0.15	i	.	.
COc1ccc(S(=O)(=O)n2nc(OC(=O)c3ccccc3)cc2N)cc1	i	-12	i	i	0.11	i	.	.
O=C(/C=C\Nc1ccccc1Br)c1ccc2c(c1)OCO2	i	-10	i	i	-2.8	-12*	118*	i
COCCCn1c(N)c(-c2nc3ccccc3n2C)c2nc3ccccc3nc21	i	-30	i	i	-1	i	.	.
CNC(=S)N1CCn2cccc2C1c1cc(OC)c(OC)c(OC)c1 (configuration not stated)	i	-10	i	i	0.01	i	.	.
C/C(=N\N=C1\NC(=O)C(Cc2ccccc2)S1)c1ccccc1 (configuration not stated)	i	-3	i	i	1	-10*	103*	0.16*
SMILES	KCNK9 block	hERG protect	KCNQ1 block	KCNQ1 act	Kir21 block	KCNK3 inh	KCNK3 inh conf	KCNK3 noninduced
Cc1ccc(CSCc2ccc(C(=O)NC3CC3)o2)cc1	i	-3	i	i	1	i	.	.
Cc1ccc(S(=O)(=O)CCC(=O)c2cccc([N+](=O)[O-])c2)cc1	i	-26	i	i	-9.5*	-9.5*	114*	0.12*
CC(C)(C)NC(=O)C(c1ccco1)N(Cc1ccc2c(c1)OCO2)C(=O)c1snc(C(N)=O)c1N (configuration not stated)	i	-8	i	i	2.5	i	.	.
CCOC(=O)c1cnc2ccc(OC)cc2c1Nc1ccc2c(c1)OCCO2	i	-11	i	i	0.83	-12*	135*	0.16*
CC1=C(C(=O)OC(C)C)C(c2ccc(C)o2)C(C(=O)OC(C)C)=C(C)N1	i	-11	i	i	0.17	-9.4*	113*	0.14*
O=C(C1CC(c2ccccc2O)=NO1)N1CCc2ccccc2C1 (configuration not stated)	i	-3	i	i	0.12	-9*	99*	i
O=C(NC12CC3CC(CC(C3)C1)C2)N1CCN(S(=O)(=O)c2ccc(Cl)cc2)CC1	i	0	i	i	0.92	i	.	.
CN(C)S(=O)(=O)c1ccc(=S)[nH]c1	i	-10	i	i	1.1	i	.	.
CCCOc1cc(C)c(Cl)cc1S(=O)(=O)N(CC)CC	i	0	i	i	-3.3	-11*	99*	i
CC(C)Nc1cc(C(C)(C)C)nc2c(-c3ccccc3)cnn12	i	-13	i	i	-0.54	-10*	82*	0.14*
Cc1cccc(N2C(=O)CC(Sc3nc(C)c4c(n3)CCCC4)C2=O)c1 (configuration not stated)	i	-10	i	i	-0.04	i	.	.
COc1ccccc1C(=O)NCc1n[nH]c(=S)n1Cc1ccccc1	i	-3	i	i	-0.12	i	.	.
COc1ccc(C2Nc3ccccc3C(=O)N2c2ccc(C)cc2)cc1Cn1cc([N+](=O)[O-])cn1 (configuration not stated)	i	-15	i	i	2	-8.8*	105*	i
Cn1c(SCCOc2ccccc2F)nc2ccccc2c1=O	i	-12	i	i	1.2	-13*	110*	i
